# From ChEMBL document CHEMBL1134518, “5-(Tryptophyl)amino-1,3-dioxoperhydropyrido[1,2-c]pyrimidine-based potent and selective CCK(1)receptor antagonists: structure-activity relationship studies on the substituent at N2-position” (J Med Chem, 2001)
# What was measured:
# [1] = biological target: T1, Cholecystokinin receptor type A (Rattus norvegicus, UniProt P30551); assay: Inhibition of [3H]pCCK-8 specific binding to cholecystokinin type A receptor in rat pancreas
# T1 sequence (P30551 whole entry): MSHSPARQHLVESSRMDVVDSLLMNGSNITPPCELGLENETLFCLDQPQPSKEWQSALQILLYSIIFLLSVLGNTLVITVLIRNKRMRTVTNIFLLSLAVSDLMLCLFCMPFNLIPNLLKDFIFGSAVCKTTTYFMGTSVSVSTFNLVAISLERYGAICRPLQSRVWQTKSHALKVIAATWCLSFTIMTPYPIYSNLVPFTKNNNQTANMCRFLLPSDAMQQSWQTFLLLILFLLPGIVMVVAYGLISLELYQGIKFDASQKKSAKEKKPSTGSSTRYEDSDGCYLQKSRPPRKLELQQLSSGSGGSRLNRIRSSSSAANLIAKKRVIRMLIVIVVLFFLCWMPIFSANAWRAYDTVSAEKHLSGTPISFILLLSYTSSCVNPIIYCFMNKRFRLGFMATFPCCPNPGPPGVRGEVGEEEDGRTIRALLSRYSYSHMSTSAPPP
# Method in brief: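 Rat pancreas homogenized in Pipes-HCl pH 6.5 with 30 mM MgCl2, centrifuged twice at 50 000g, 10 min, 4 °C. Membranes (0.2 mg protein/tube) incubated with 0.5 nM [3H]pCCK-8, 30 mM MgCl2, bacitracin and SBTI (0.2 mg/mL each), 120 min, 25 °C. Seven test concentrations in triplicate, at least three experiments.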
# [2] = biological target: T2, Gastrin/cholecystokinin type B receptor (Rattus norvegicus, UniProt P30553); assay: Inhibition of [3H]pCCK-8 specific binding cholecystokinin type B receptor in rat cerebral cortex membranes; format: cell membranes, Membrane
# T2 sequence (P30553 whole entry): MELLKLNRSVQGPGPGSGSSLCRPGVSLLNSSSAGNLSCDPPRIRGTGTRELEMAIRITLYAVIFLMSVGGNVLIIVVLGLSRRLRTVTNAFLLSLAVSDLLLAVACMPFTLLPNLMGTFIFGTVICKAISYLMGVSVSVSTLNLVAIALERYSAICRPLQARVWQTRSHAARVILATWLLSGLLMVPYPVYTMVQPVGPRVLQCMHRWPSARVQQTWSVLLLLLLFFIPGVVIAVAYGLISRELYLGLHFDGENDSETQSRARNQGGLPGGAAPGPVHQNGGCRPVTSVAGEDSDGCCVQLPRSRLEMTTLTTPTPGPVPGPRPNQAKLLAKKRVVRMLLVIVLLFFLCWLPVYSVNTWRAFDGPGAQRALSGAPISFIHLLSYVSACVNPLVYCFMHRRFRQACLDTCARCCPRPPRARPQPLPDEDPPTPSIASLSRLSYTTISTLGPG
# Method in brief: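 Rat brain cortex homogenized in 50 mM Tris-HCl pH 7.4 with 5 mM MgCl2, centrifuged twice at 100 000g, 35 min, 4 °C. Membranes (0.45 mg protein/tube) incubated with 1 nM [3H]pCCK-8 plus bacitracin 0.2 mg/mL, 60 min, 25 °C. Seven test concentrations in triplicate, at least three experiments.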
# Rattus norvegicus = species on record: Rattus norvegicus; assay: Inhibition of amylase release stimulated by CCK-8 (0.1 nM) in dispersed pancreatic acini; format: functional
# Method in brief: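 Pancreatic acini prepared by collagenase digestion (two 6 min incubations, 37 °C). Acini were suspended in theophylline/BSA-containing buffer and incubated 30 min, 37 °C, under O2 with 0.1 nM CCK-8 and increasing compound concentrations. Released amylase was measured as a percentage of acinar content. IC50 came from linear regression of % inhibition. Three to six experiments in duplicate.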
SMILES,IC50 [1] [nM],IC50 [2] [nM],IC50 (Rattus norvegicus) [nM]
CC(C)(C)OC(=O)N[C@@H](Cc1c[nH]c2ccccc12)C(=O)NC1CCCN2C(=O)N(C(Cc3ccccc3)C(=O)O)C(=O)CC12 (stereo not given in full),> 1000,> 10000,
CSCC[C@H](NC(=O)[C@H](Cc1ccc(O)cc1)NC(=O)[C@@H](N)CC(=O)O)C(=O)NCC(=O)N[C@@H](Cc1c[nH]c2ccccc12)C(=O)N[C@@H](CCSC)C(=O)N[C@@H](CC(=O)O)C(=O)N[C@@H](Cc1ccccc1)C(N)=O,1.04,,
Cc1ccccc1N1C(=O)C[C@@H]2[C@@H](NC(=O)[C@H](Cc3c[nH]c4ccccc34)NC(=O)OC(C)(C)C)CCCN2C1=O,> 1000,> 10000,
C[C@@H](c1ccccc1)N1C(=O)C[C@@H]2[C@@H](NC(=O)[C@H](Cc3c[nH]c4ccccc34)NC(=O)OC(C)(C)C)CCCN2C1=O,> 1000,> 10000,
CCOC(=O)[C@H](Cc1ccccc1)N1C(=O)C[C@@H]2[C@@H](NC(=O)[C@H](Cc3c[nH]c4ccccc34)NC(=O)OC(C)(C)C)CCCN2C1=O,> 1000,> 10000,
CC(C)(C)OC(=O)N[C@@H](Cc1c[nH]c2ccccc12)C(=O)N[C@@H]1CCCN2C(=O)N(c3ccc([N+](=O)[O-])cc3)C(=O)C[C@@H]12,12,> 10000,64
CC(C)(C)OC(=O)N[C@@H](Cc1c[nH]c2ccccc12)C(=O)N[C@H]1CCCN2C(=O)N(c3cccc([N+](=O)[O-])c3)C(=O)C[C@H]12,> 1000,> 10000,
Cc1cccc(N2C(=O)C[C@H]3[C@H](NC(=O)[C@H](Cc4c[nH]c5ccccc45)NC(=O)OC(C)(C)C)CCCN3C2=O)c1,3.98,> 10000,10
CC(C)(C)OC(=O)N[C@@H](Cc1c[nH]c2ccccc12)C(=O)N[C@@H]1CCCN2C(=O)N(C3CCCCC3)C(=O)C[C@@H]12,0.6,> 10000,3
C[C@H](c1ccccc1)N1C(=O)C[C@H]2[C@H](NC(=O)[C@H](Cc3c[nH]c4ccccc34)NC(=O)OC(C)(C)C)CCCN2C1=O,15,> 10000,12.6
CC(C)(C)OC(=O)N[C@H](Cc1c[nH]c2ccccc12)C(=O)N[C@@H]1CCCN2C(=O)N(c3cccc4ccccc34)C(=O)C[C@@H]12,15.4,> 10000,93
Cc1cccc(N2C(=O)C[C@@H]3[C@@H](NC(=O)[C@H](Cc4c[nH]c5ccccc45)NC(=O)OC(C)(C)C)CCCN3C2=O)c1,100,1320,
CN1C(=O)C[C@@H]2[C@@H](NC(=O)[C@H](Cc3c[nH]c4ccccc34)NC(=O)OC(C)(C)C)CCCN2C1=O,,> 10000,
CC(C)(C)OC(=O)N[C@@H](Cc1c[nH]c2ccccc12)C(=O)N[C@@H]1CCCN2C(=O)N(c3cccc([N+](=O)[O-])c3)C(=O)C[C@@H]12,44,> 10000,49.5
CN(C)c1cccc(N2C(=O)C[C@@H]3[C@@H](NC(=O)[C@H](Cc4c[nH]c5ccccc45)NC(=O)OC(C)(C)C)CCCN3C2=O)c1,> 1000,> 10000,
Cc1ccccc1N1C(=O)C[C@H]2[C@H](NC(=O)[C@H](Cc3c[nH]c4ccccc34)NC(=O)OC(C)(C)C)CCCN2C1=O,0.97,> 10000,1.89
CC(C)(C)OC(=O)N[C@@H](Cc1c[nH]c2ccccc12)C(=O)N[C@@H]1CCCN2C(=O)N(c3cccc4ccccc34)C(=O)C[C@@H]12,0.59,> 10000,0.73
CC(C)(C)OC(=O)N[C@@H](Cc1c[nH]c2ccccc12)C(=O)N[C@@H]1CCCN2C(=O)N(c3ccccc3)C(=O)C[C@@H]12,1.18,> 10000,3.5
C[C@H](c1ccccc1)N1C(=O)C[C@@H]2[C@@H](NC(=O)[C@H](Cc3c[nH]c4ccccc34)NC(=O)OC(C)(C)C)CCCN2C1=O,> 1000,> 10000,
